Where two headings read alike, the source gives them in different places.
Key:
[1] = Centrifugal precipitation of lipid in buffer without protein; format: physicochemical; settings: 10 mM Na-phosphate pH 7.3; ~196,000 × g
tear lipocalin [2] = molecular target: T1, tear lipocalin (Homo sapiens, UniProt P31025); assay: Fluorescence binding assay with NBD-labeled lipids; settings: 1 μM tear lipocalin; for fluorescence in the presence of tear lipocalin compared to the unbound label: 1 μM ligand; for Kd: apparent, pH 7.3
In short: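 After equilibration, fluorescence spectra recorded at 20°C, λex 420 nm. Relative intensity at 523 nm used to compute bound label. Triplicate runs, means taken. B/P versus unbound lipid fitted by nonlinear regression to a rectangular hyperbola or Hill equation, giving apparent Kd and n.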

tear lipocalin [3] = molecular target: T1, tear lipocalin; format: binding
In short: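 Incubated 25°C 30 min or 34°C 16 h, then centrifuged ~196,000 × g, 1 h, same temperature. Bound (supernatant) and precipitated ligand quantified by absorbance via extinction coefficients. Lysozyme 10 μM as negative control. Triplicate means fitted to hyperbola and Hill equation.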

tear lipocalin [4] = molecular target: T1, tear lipocalin; assay: DAUDA displacement fluorescence assay; format: binding; settings: end of titration
tear lipocalin [5] = molecular target: T1, tear lipocalin; assay: Linear spectral summation; format: binding; settings: apparent, tear lipocalin 10 μM, pH 7.3
In short: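 Each spectrum fitted as linear sum of bound reference (2 μM ligand + 10 μM protein), unbound reference (2 μM ligand in buffer) and baseline, yielding bound and free ligand. Triplicate means fitted to hyperbola or Hill equation.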

[6] = apparent, Hill equation fit, 10 μM (C6) or 20 μM (C12) tear lipocalin, 10 mM sodium phosphate pH 7.3
[7] = apparent, hyperbola fit, 10 μM (C6) or 20 μM (C12) tear lipocalin, 10 mM sodium phosphate pH 7.3

T1 sequence (P31025 19-176): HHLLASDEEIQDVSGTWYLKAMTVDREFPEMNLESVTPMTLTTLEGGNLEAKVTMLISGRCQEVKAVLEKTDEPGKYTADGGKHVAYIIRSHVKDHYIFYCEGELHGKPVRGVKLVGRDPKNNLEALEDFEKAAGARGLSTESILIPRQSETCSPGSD

precipitation in buffer [1] | fluorescence in the presence of tear lipocalin compared to the unbound label (tear lipocalin [2]) | Kd (tear lipocalin [2]; Hill equation fit) | Kd (tear lipocalin [2]; hyperbola fit) | Kd (tear lipocalin [3]; [6]) | Kd (tear lipocalin [3]; [7]) | Kd (tear lipocalin [3]; read-out: apparent dissociation constant (Kd), fit not named) | residual DAUDA fluorescence compared with stearic acid (tear lipocalin [4]) | apparent dissociation constant (Kd) (tear lipocalin [3]; fit not named) | Kd (tear lipocalin [5]; Hill equation fit) | Kd (tear lipocalin [5]; hyperbola fit) | SMILES
complete precipitation | enhanced fluorescence | 100 nM | 130 nM | 1060 nM | 1230 nM | 1200 nM | – | – | – | – | CCCCCCCCCCCCC/C=C/[C@@H](O)[C@H](CO)NC(=O)CCCCCCCCCCCNc1ccc([N+](=O)[O-])c2nonc12 [C12-NBD ceramide, N-[12-[(7-nitro-2-1,3-benzoxadiazol-4-yl)amino]dodecanoyl]-D-erythro-sphingosine]
– | – | – | – | – | – | – | twice as great | – | – | – | CCCCCCCCCCCCC/C=C/[C@@H](O)[C@H](CO)NC(=O)CCCCCCCCCCCCCCCCC [C18-ceramide, ceramide-N-(octadecanoyl) sphing-4-enine, also known as N-stearoyl-D-erythro-sphingosine]
complete precipitation | enhanced fluorescence | 80 nM | 80 nM | 290 nM | 320 nM | – | – | sub-micromolar | 70 nM | 60 nM | CCCCCCCCCCCCC/C=C/[C@@H](O)[C@H](CO)NC(=O)CCCCCNc1ccc([N+](=O)[O-])c2nonc12 [C6-NBD ceramide, N-[6-[(7-nitro-2-1,3-benzoxadiazol-4-yl)amino]hexanoyl]-D-erythro-sphingosine]

— publication PMC5835416 (Biochimica et biophysica acta, 2018)
